Publication PMC6247064 (Cancer Science, 2018)

Tested on: Japanese patients with advanced solid tumors
Test: Phase 1 study: safety, tolerability, DLT and treatment-emergent adverse events
Assay type: in vivo, human
Summary of the method: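 Open-label single-arm dose levels of 80 or 105 mg/m2 IV were given on day 1 of 14-day cycles, with at most 6 patients per level. Adverse events were graded by CTCAE v4.03. DLTs were related events in cycle 1 meeting predefined hematologic or nonhematologic criteria. Tolerability required a cycle 1 DLT rate <33%. Primary G-CSF prophylaxis was barred during DLT evaluation; G-CSF was allowed for treatment-emergent neutropenia and as secondary prophylaxis.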

COc1cccc(OCCCN)c1-c1cc(Nc2cnc(C#N)cn2)n[nH]1 [Prexasertib]
TEAE related to study treatment: Febrile neutropenia (80 mg/m^2 N = 6, Grade 4): 1 (16.7) n (%)
TEAE related to study treatment: Headache (80 mg/m^2 N = 6, Grade 4): 0 n (%)
TEAE related to study treatment: Hypocalcemia (80 mg/m^2 N = 6, Grade 4): 0 n (%)
TEAE related to study treatment: Leukopenia (80 mg/m^2 N = 6, Grade 4): 3 (50.0) n (%)
TEAE related to study treatment: Lung infection (80 mg/m^2 N = 6, Grade 4): 0 n (%)
TEAE related to study treatment: Lymphocytopenia (80 mg/m^2 N = 6, Grade 4): 0 n (%)
TEAE related to study treatment: Nausea (80 mg/m^2 N = 6, Grade 4): 0 n (%)
TEAE related to study treatment: Neutropenia (80 mg/m^2 N = 6, Grade 4): 3 (50.0) n (%)
TEAE related to study treatment: Pyrexia (80 mg/m^2 N = 6, Grade 4): 0 n (%)
TEAE related to study treatment: Rash (80 mg/m^2 N = 6, Grade 4): 0 n (%)
TEAE related to study treatment: Rash maculopapular (80 mg/m^2 N = 6, Grade 4): 0 n (%)
TEAE related to study treatment: SVE (supraventricular extrasystoles) (80 mg/m^2 N = 6, Grade 4): 0 n (%)
TEAE related to study treatment: Stomatitis (80 mg/m^2 N = 6, Grade 4): 0 n (%)
TEAE related to study treatment: Thrombocytopenia (80 mg/m^2 N = 6, Grade 4): 1 (16.7) n (%)
Patients with at least 1 AE that led to a dose adjustment (80 mg/m^2 group): 5 patients
Patients with at least 1 AE that led to a dose delay (80 mg/m^2 group): 3 patients
Patients with at least 1 AE that led to dose reduction (80 mg/m^2 group (80 to 60 mg/m^2)): 4 patients
TEAE related to study treatment: Anemia (105 mg/m^2 N = 6, Any grade): 0 n (%)
TEAE related to study treatment: Any (105 mg/m^2 N = 6, Any grade): 6 (100) n (%)
TEAE related to study treatment: Atrial fibrillation (105 mg/m^2 N = 6, Any grade): 0 n (%)
TEAE related to study treatment: Constipation (105 mg/m^2 N = 6, Any grade): 1 (16.7) n (%)
TEAE related to study treatment: ECG QT prolonged (105 mg/m^2 N = 6, Any grade): 0 n (%)
TEAE related to study treatment: Fatigue (105 mg/m^2 N = 6, Any grade): 1 (16.7) n (%)
TEAE related to study treatment: Febrile neutropenia (105 mg/m^2 N = 6, Any grade): 1 (16.7) n (%)
TEAE related to study treatment: Headache (105 mg/m^2 N = 6, Any grade): 1 (16.7) n (%)
TEAE related to study treatment: Hypocalcemia (105 mg/m^2 N = 6, Any grade): 1 (16.7) n (%)
TEAE related to study treatment: Leukopenia (105 mg/m^2 N = 6, Any grade): 6 (100) n (%)
TEAE related to study treatment: Lung infection (105 mg/m^2 N = 6, Any grade): 0 n (%)
TEAE related to study treatment: Lymphocytopenia (105 mg/m^2 N = 6, Any grade): 0 n (%)
TEAE related to study treatment: Nausea (105 mg/m^2 N = 6, Any grade): 0 n (%)
TEAE related to study treatment: Neutropenia (105 mg/m^2 N = 6, Any grade): 6 (100) n (%)
TEAE related to study treatment: Pyrexia (105 mg/m^2 N = 6, Any grade): 1 (16.7) n (%)
TEAE related to study treatment: Rash (105 mg/m^2 N = 6, Any grade): 0 n (%)
TEAE related to study treatment: Rash maculopapular (105 mg/m^2 N = 6, Any grade): 1 (16.7) n (%)
TEAE related to study treatment: SVE (supraventricular extrasystoles) (105 mg/m^2 N = 6, Any grade): 0 n (%)
TEAE related to study treatment: Stomatitis (105 mg/m^2 N = 6, Any grade): 0 n (%)
TEAE related to study treatment: Thrombocytopenia (105 mg/m^2 N = 6, Any grade): 4 (66.7) n (%)
TEAE related to study treatment: Anemia (105 mg/m^2 N = 6, Grade 3): 0 n (%)
TEAE related to study treatment: Any (105 mg/m^2 N = 6, Grade 3): 3 (50.0) n (%)
TEAE related to study treatment: Atrial fibrillation (105 mg/m^2 N = 6, Grade 3): 0 n (%)
TEAE related to study treatment: Constipation (105 mg/m^2 N = 6, Grade 3): 0 n (%)
TEAE related to study treatment: ECG QT prolonged (105 mg/m^2 N = 6, Grade 3): 0 n (%)
TEAE related to study treatment: Fatigue (105 mg/m^2 N = 6, Grade 3): 0 n (%)
TEAE related to study treatment: Febrile neutropenia (105 mg/m^2 N = 6, Grade 3): 1 (16.7) n (%)
TEAE related to study treatment: Headache (105 mg/m^2 N = 6, Grade 3): 0 n (%)
TEAE related to study treatment: Hypocalcemia (105 mg/m^2 N = 6, Grade 3): 0 n (%)
TEAE related to study treatment: Leukopenia (105 mg/m^2 N = 6, Grade 3): 4 (66.7) n (%)
TEAE related to study treatment: Lung infection (105 mg/m^2 N = 6, Grade 3): 0 n (%)
TEAE related to study treatment: Lymphocytopenia (105 mg/m^2 N = 6, Grade 3): 0 n (%)
TEAE related to study treatment: Nausea (105 mg/m^2 N = 6, Grade 3): 0 n (%)
TEAE related to study treatment: Neutropenia (105 mg/m^2 N = 6, Grade 3): 3 (50.0) n (%)
TEAE related to study treatment: Pyrexia (105 mg/m^2 N = 6, Grade 3): 0 n (%)
TEAE related to study treatment: Rash (105 mg/m^2 N = 6, Grade 3): 0 n (%)
TEAE related to study treatment: Rash maculopapular (105 mg/m^2 N = 6, Grade 3): 0 n (%)
TEAE related to study treatment: SVE (supraventricular extrasystoles) (105 mg/m^2 N = 6, Grade 3): 0 n (%)
TEAE related to study treatment: Stomatitis (105 mg/m^2 N = 6, Grade 3): 0 n (%)
TEAE related to study treatment: Thrombocytopenia (105 mg/m^2 N = 6, Grade 3): 1 (16.7) n (%)
TEAE related to study treatment: Anemia (105 mg/m^2 N = 6, Grade 3 + 4): 0 n (%)
TEAE related to study treatment: Any (105 mg/m^2 N = 6, Grade 3 + 4): 6 (100) n (%)
TEAE related to study treatment: Atrial fibrillation (105 mg/m^2 N = 6, Grade 3 + 4): 0 n (%)
TEAE related to study treatment: Constipation (105 mg/m^2 N = 6, Grade 3 + 4): 0 n (%)
TEAE related to study treatment: ECG QT prolonged (105 mg/m^2 N = 6, Grade 3 + 4): 0 n (%)
TEAE related to study treatment: Fatigue (105 mg/m^2 N = 6, Grade 3 + 4): 0 n (%)
TEAE related to study treatment: Febrile neutropenia (105 mg/m^2 N = 6, Grade 3 + 4): 1 (16.7) n (%)
TEAE related to study treatment: Headache (105 mg/m^2 N = 6, Grade 3 + 4): 0 n (%)
TEAE related to study treatment: Hypocalcemia (105 mg/m^2 N = 6, Grade 3 + 4): 0 n (%)
TEAE related to study treatment: Leukopenia (105 mg/m^2 N = 6, Grade 3 + 4): 5 (83.3) n (%)
